Measurements reported in ChEMBL document CHEMBL1136894, “New antituberculotics originated from salicylanilides with promising in vitro activity against atypical mycobacterial strains” (Bioorg Med Chem, 2009).
≈ marks a conversion by molar mass, not a printed value.

Columns and labels:
Mycobacterium kansasii [1] = assay: Antimycobacterial activity against Mycobacterium kansasii CNCTC My 235/80 after 21 days; assay type: functional; settings: CNCTC My 235/80, 504 h
Method in brief: (§1)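 Compounds were added as DMSO solutions to Sula semisynthetic medium at 250, 125, 62, 32, 16, 8, 4, 2 and 1 µmol/L. Two M. kansasii strains were used: CNCTC My 235/80 and clinical isolate 6509/96, each with strain dilution 10^-4. Incubation was at 37 °C, and MIC was read at 7, 14 and 21 days.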

Mycobacterium kansasii [2] = assay: Antimycobacterial activity against Mycobacterium kansasii isolate 6509/96 after 7 days; assay type: functional; settings: isolate 6509/96, 168 h; method in brief: as §1
Mycobacterium kansasii [3] = assay: Antimycobacterial activity against Mycobacterium kansasii CNCTC My 235/80 after 7 days; assay type: functional; settings: CNCTC My 235/80, 168 h; method in brief: as §1
Mycobacterium kansasii [4] = assay: Antimycobacterial activity against Mycobacterium kansasii isolate 6509/96 after 21 days; assay type: functional; settings: isolate 6509/96, 504 h; method in brief: as §1
Mycobacterium avium [5] = assay: Antimycobacterial activity against Mycobacterium avium CNCTC My 330/88 after 21 days; assay type: functional; settings: CNCTC My 330/88, 504 h
Method in brief: (§2)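 Broth dilution in Sula semisynthetic medium, compounds added as DMSO solutions at 250, 125, 62, 32, 16, 8, 4, 2 and 1. Strains came from the Czech National Collection of Type Cultures; the M. tuberculosis inoculum was diluted 10^-3. Cultures were incubated at 37 °C, and MIC was read after 7, 14 and 21 days.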

Mycobacterium kansasii [6] = assay: Antimycobacterial activity against Mycobacterium kansasii CNCTC My 235/80 after 14 days; assay type: functional; settings: CNCTC My 235/80, 336 h; method in brief: as §1
[7] = system: Mycobacterium tuberculosis; assay: Antimycobacterial activity against Mycobacterium tuberculosis CNCTC My 331/88 after 14 days; assay type: functional; settings: CNCTC My 331/88, 336 h; method in brief: as §2
Mycobacterium kansasii [8] = assay: Antimycobacterial activity against Mycobacterium kansasii isolate 6509/96 after 14 days; assay type: functional; settings: isolate 6509/96, 336 h; method in brief: as §1
[9] = Stability assessed as half life in phosphate buffer at pH 7.4 by UV-visible spectroscopy; assay type: physicochemical
Method in brief: (§3)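 Compound in methanolic solution (10 or 20 µL) was added to tempered 7 × 10^-2 M phosphate buffer (2 mL) at pH 7.4 or 5.5, 37 °C. The absorbance decrease at 224 nm was followed by UV/vis.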

[10] = Stability assessed as half life in phosphate buffer at pH 5.5 by UV-visible spectroscopy; assay type: physicochemical; method in brief: as §3
[11] = Lipophilicity, log K by HPLC; assay type: physicochemical
Method in brief: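 Capacity factors k were measured by RP-HPLC and log k was calculated from them.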

Mycobacterium avium [12] = assay: Antimycobacterial activity against Mycobacterium avium CNCTC My 330/88 after 14 days; assay type: functional; settings: CNCTC My 330/88, 336 h; method in brief: as §2
[13] = system: Mycobacterium tuberculosis; assay: Antimycobacterial activity against Mycobacterium tuberculosis CNCTC My 331/88 after 21 days; assay type: functional; settings: CNCTC My 331/88, 504 h; method in brief: as §2
HCT-8 = assay: Cytotoxicity against human HCT8 cells after 72 hrs by XTT assay; assay type: functional, cell-based; settings: HCT-8, 72 h
Method in brief: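 HCT-8 cells were grown in EMEM with 5% FBS at 37 °C under 5% CO2. They were harvested with trypsin, seeded at 2 × 10^5 cells/mL and left 24 h. Medium was then replaced with compound in DMSO. DMSO-only wells served as the viability control and 20% DMSO as the cytotoxic control. Reagent was added for 4 h and absorbance read at 450 nm. Triplicates; EC50 reported.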

[14] = Selectivity index, ratio of EC50 for human HCT8 cells to MIC for Mycobacterium tuberculosis CNCTC My 331/88; assay type: functional, HCT-8
Method in brief: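 SI is EC50 in HCT-8 cells divided by the M. tuberculosis MIC. HCT-8 cells were grown in EMEM with 5% FBS at 37 °C under 5% CO₂, trypsinised and seeded at 2 × 10⁵ cells/mL. After 24 h the medium was replaced with compound in DMSO. Controls were DMSO alone and 20% DMSO. Absorbance was read at 450 nm 4 h after reagent addition, in triplicate.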

SMILES | MIC (Mycobacterium kansasii [1]) [µM] | MIC (Mycobacterium kansasii [2]) [µM] | MIC (Mycobacterium kansasii [3]) [µM] | MIC (Mycobacterium kansasii [4]) [µM] | MIC (Mycobacterium avium [5]) [µM] | MIC (Mycobacterium kansasii [6]) [µM] | MIC [7] [µM] | MIC (Mycobacterium kansasii [8]) [µM] | half-life [9] [min] | half-life [10] [min] | log K [11] | MIC (Mycobacterium avium [12]) [µM] | MIC [13] [µM] | EC50 (HCT-8) [µM] | Ratio [14]
CC(C)[C@@H](NC(=O)OCc1ccccc1)C(=O)Oc1cc(Cl)ccc1C(=O)Nc1ccc(Cl)cc1 | 8 (≈ 4.12 µg/mL) | 4 (≈ 2.06 µg/mL) | 4 (≈ 2.06 µg/mL) | 8 (≈ 4.12 µg/mL) | 16 (≈ 8.25 µg/mL) | 8 (≈ 4.12 µg/mL) | 4 (≈ 2.06 µg/mL) | 8 (≈ 4.12 µg/mL) | 20.4 | 20.3 | 0.8816 | 8 (≈ 4.12 µg/mL) | 4 (≈ 2.06 µg/mL) | 107 | 13.75
O=C(N[C@H](Cc1ccccc1)C(=O)Oc1ccc(Cl)cc1C(=O)Nc1ccc(Br)cc1)OCc1ccccc1 | 4 (≈ 2.43 µg/mL) | 8 (≈ 4.86 µg/mL) | 2 (≈ 1.22 µg/mL) | 8 (≈ 4.86 µg/mL) | 16 (≈ 9.73 µg/mL) | 4 (≈ 2.43 µg/mL) | 2 (≈ 1.22 µg/mL) | 8 (≈ 4.86 µg/mL) | 34.3 | 32.5 | 1.1267 | 8 (≈ 4.86 µg/mL) | 4 (≈ 2.43 µg/mL) | 35.5 | 10.61
O=C(N[C@H](Cc1ccccc1)C(=O)Oc1cc(Cl)ccc1C(=O)Nc1ccc(Cl)cc1)OCc1ccccc1 | 8 (≈ 4.51 µg/mL) | 4 (≈ 2.25 µg/mL) | 4 (≈ 2.25 µg/mL) | 8 (≈ 4.51 µg/mL) | 8 (≈ 4.51 µg/mL) | 8 (≈ 4.51 µg/mL) | 4 (≈ 2.25 µg/mL) | 8 (≈ 4.51 µg/mL) | 22.1 | 17.9 | 1.0315 | 8 (≈ 4.51 µg/mL) | 4 (≈ 2.25 µg/mL) | 104 | 26.05
O=C(N[C@@H](Cc1ccccc1)C(=O)Oc1cc(Cl)ccc1C(=O)Nc1ccc(Cl)cc1)OCc1ccccc1 | 8 (≈ 4.51 µg/mL) | 4 (≈ 2.25 µg/mL) | 4 (≈ 2.25 µg/mL) | 8 (≈ 4.51 µg/mL) | 8 (≈ 4.51 µg/mL) | 8 (≈ 4.51 µg/mL) | 4 (≈ 2.25 µg/mL) | 8 (≈ 4.51 µg/mL) | 25.3 | 21.9 | 1.0304 | 8 (≈ 4.51 µg/mL) | 4 (≈ 2.25 µg/mL) | 82.9 | 20.73
CC(C)[C@H](NC(=O)OCc1ccccc1)C(=O)Oc1ccc(Cl)cc1C(=O)Nc1ccc(Br)cc1 | 8 (≈ 4.48 µg/mL) | 8 (≈ 4.48 µg/mL) | 4 (≈ 2.24 µg/mL) | 8 (≈ 4.48 µg/mL) | 16 (≈ 8.96 µg/mL) | 8 (≈ 4.48 µg/mL) | 4 (≈ 2.24 µg/mL) | 8 (≈ 4.48 µg/mL) | 14.8 | 14.3 | 0.9803 | 8 (≈ 4.48 µg/mL) | 4 (≈ 2.24 µg/mL) | 122 | 16.74
CC(C)[C@@H](NC(=O)OCc1ccccc1)C(=O)Oc1ccc(Cl)cc1C(=O)Nc1ccc(Br)cc1 | 8 (≈ 4.48 µg/mL) | 8 (≈ 4.48 µg/mL) | 4 (≈ 2.24 µg/mL) | 8 (≈ 4.48 µg/mL) | 16 (≈ 8.96 µg/mL) | 8 (≈ 4.48 µg/mL) | 2 (≈ 1.12 µg/mL) | 8 (≈ 4.48 µg/mL) | 15 | 14.8 | 0.9805 | 16 (≈ 8.96 µg/mL) | 4 (≈ 2.24 µg/mL) | 121 | 33.35
O=C(CNC(=O)OCc1ccccc1)Oc1ccc(Cl)cc1C(=O)Nc1cccc(Cl)c1 | 16 (≈ 7.57 µg/mL) | 8 (≈ 3.79 µg/mL) | 16 (≈ 7.57 µg/mL) | 16 (≈ 7.57 µg/mL) | 32 (≈ 15.1 µg/mL) | 16 (≈ 7.57 µg/mL) | 4 (≈ 1.89 µg/mL) | 16 (≈ 7.57 µg/mL) | – | – | 0.6119 | 16 (≈ 7.57 µg/mL) | 8 (≈ 3.79 µg/mL) | – | –
